Data taken from ChEMBL document CHEMBL2375242, “Synthesis of (S)-FTY720 vinylphosphonate analogues and evaluation of their potential as sphingosine kinase 1 inhibitors and activators” (Bioorg Med Chem, 2013).
Active and inactive are the calls of the source. The rule behind the calls is not given here.

Assays:
[1] = molecular target: T1, Sphingosine kinase 1 (Homo sapiens, UniProt Q9NYA1); assay: Activity at recombinant GFP-tagged SK1 (unknown origin) expressed in HEK293 cells at 50 uM after 30 mins by Cerenkov counting analysis; assay type: cell-based
T1 sequence (Q9NYA1 whole entry): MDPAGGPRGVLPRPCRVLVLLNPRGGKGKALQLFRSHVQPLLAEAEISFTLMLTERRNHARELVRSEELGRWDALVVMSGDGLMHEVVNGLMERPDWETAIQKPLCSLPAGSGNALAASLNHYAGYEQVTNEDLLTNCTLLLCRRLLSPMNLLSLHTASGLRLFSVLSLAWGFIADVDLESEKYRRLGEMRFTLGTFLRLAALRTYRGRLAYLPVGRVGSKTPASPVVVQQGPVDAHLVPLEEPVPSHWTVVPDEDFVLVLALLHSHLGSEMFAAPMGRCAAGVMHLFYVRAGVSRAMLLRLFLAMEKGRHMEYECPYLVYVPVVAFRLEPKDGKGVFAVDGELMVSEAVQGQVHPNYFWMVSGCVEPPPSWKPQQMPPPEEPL

[2] = molecular target: T1, Sphingosine kinase 1; assay: Activation of recombinant GFP-tagged SK1 (unknown origin) expressed in HEK293 cells using sphingosine as substrate above 50 uM after 30 mins by Cerenkov counting analysis; assay type: cell-based
Procedure, shortened: (§1)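 Lysate of HEK 293 cells stably overexpressing GFP-SK1 (30 μg protein) was incubated for 30 min at 30 °C with 3 μM sphingosine (Km) in Triton X-100 and 250 μM [γ-32P]ATP in 10 mM MgCl2, at pH 7.4 Tris buffer with phosphatase and protease inhibitors. Compounds were in DMSO; the control was 5% DMSO. [32P]-S1P was extracted into 1-butanol/KCl and measured by Cerenkov counting. Activity is % of the sphingosine-alone control, n = 3, mean ± S.E.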

[3] = molecular target: T1, Sphingosine kinase 1; assay: Activation of recombinant GFP-tagged SK1 (unknown origin) expressed in HEK293 cells using sphingosine as substrate after 30 mins by Cerenkov counting analysis; assay type: cell-based
Procedure, shortened: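 Enzyme source: lysates (30 μg) of HEK 293 cells stably overexpressing GFP-SK1, cultured in DMEM/10% FCS with geneticin. Reaction run 30 min at 30 °C with 3 μM sphingosine in Triton X-100 (0.063% final) and 250 μM [γ-32P]ATP in 10 mM MgCl2, pH 7.4 Tris buffer. Compound added in DMSO; control is 5% DMSO, set as 100% activity. [32P]-S1P is extracted into butanol and read by Cerenkov counting. EC50 from concentration-response, n = 3.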

[4] = molecular target: T1, Sphingosine kinase 1; assay: Activation of recombinant GFP-tagged SK1 (unknown origin) expressed in HEK293 cells using sphingosine as substrate at 50 uM after 30 mins by Cerenkov counting analysis relative to control; assay type: cell-based; procedure, shortened: as §1
[5] = molecular target: T1, Sphingosine kinase 1; assay: Inhibition of recombinant GFP-tagged SK1 (unknown origin) expressed in HEK293 cells using sphingosine as substrate at 50 uM after 30 mins by Cerenkov counting analysis relative to control
[6] = molecular target: T1, Sphingosine kinase 1; assay: Uncompetitive inhibition of recombinant SK1 (unknown origin) expressed in HEK293 cells after 15 to 20 mins by Cornish-Bowden plot analysis in presence of sphingosine; assay type: cell-based
[7] = molecular target: T1, Sphingosine kinase 1; assay: Competitive inhibition of SK1 (unknown origin) in presence of ATP
[8] = molecular target: T1, Sphingosine kinase 1; assay: Uncompetitive inhibition of SK1 (unknown origin) in presence of ATP
[9] = molecular target: T1, Sphingosine kinase 1; assay: Inhibition of recombinant GFP-tagged SK1 (unknown origin) expressed in HEK293 cells using sphingosine as substrate at 50 uM after 30 mins by Cerenkov counting analysis relative to control; assay type: cell-based; procedure, shortened: as §1

In the case of `CCCCCCCCc1ccc(CC[C@](/C=C/P(=O)(O)O)(CO)N=[N+]=[N-])cc1`, the Activity [1] is reported as “inactive”, the Activity [2] is reported as “inactive” and the EC50 [3] is reported as 8.3 µM. The Activity [4] was 30%.

`CCCCCCCCc1ccc(CC[C@](N)(/C=C/P(=O)(O)O)CO)cc1` gave an inhibition [5] of 62.7%, a Kiuc [6] of 14.5 µM and a Kic [7] of 10 µM. It also gave a Kiuc [8] of 65 µM.

For `CCCCCCCCc1ccc(CC[C@](/C=C/P(=O)(O)O)(CF)N=[N+]=[N-])cc1`, the Activity [1] was “inactive”, the EC50 [3] was 5.7 µM and the Activity [4] was 30%.

With `CCCCCCCCc1ccc(CC[C@](N)(/C=C/C(=O)O)CO)cc1` the Activity [1] was “inactive” and the inhibition [9] was “inactive”.

`CCCCCCCCc1ccc(CC[C@](N)(/C=C/P(=O)(O)O)CF)cc1` was tested, and the Activity [1] was “inactive” and the inhibition [9] was 20%.

For `CCCCCCCCc1ccc(CC[C@]2(N)CCC(=O)OC2)cc1`, the Activity [1] was “inactive” and the inhibition [9] was 35%.
